ChEMBL document CHEMBL3046176, “Synthesis, crystal structure, and biological activities of 2-cyanoacrylates containing furan or tetrahydrofuran moieties” (2007)

Columns and labels:
Type in all cases: functional
Fusarium graminearum = assay: Antifungal activity against Fusarium graminearum assessed as inhibition of mycelium growth at 50 mg/L at 26 degC measured after 72 hr
Procedure, shortened: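 Mycelium growth test on agar plates: 1 mL test solution (50 mg/L) mixed with 9 mL agar medium; sterile water in place of test solution for controls. 4 mm inocula cut from margins of actively growing colonies, placed at plate centre, incubated at 26 °C; mycelium diameter measured over 72 h. Inhibition % from mean hyphal diameter against control. Triplicate.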

[1] = system: Botryosphaeria berengeriana; assay: Antifungal activity against Botryosphaeria berengeriana assessed as inhibition of mycelium growth at 50 mg/L at 26 degC measured after 72 hr
Procedure, shortened: (§1)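 Mycelium growth assay on agar. 1 mL test solution (50 mg/L) was poured into a 9 cm plate with 9 mL agar medium. Controls used sterile water in its place. A 4 mm plug from the margin of an actively growing colony was placed in the centre and incubated at 26 °C. Hyphal diameter was measured over 72 h, in triplicate. Inhibition % = (control diameter − treated diameter)/control diameter.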

Alternaria solani = assay: Antifungal activity against Alternaria solani assessed as inhibition of mycelium growth at 50 mg/L at 26 degC measured after 72 hr; procedure, shortened: as §1
Brassica napus [2] = assay: Herbicidal activity against rape Brassica napus (oilseed rape) assessed as herbicidal damage at 1.5 kg/ha measured after postemergence treatment; conditions: post-emergence
Procedure, shortened: (§2)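 Seeds were sown in 6 cm boxes of artificial mixed soil, covered with plastic film until emergence, and grown in a greenhouse. Sprays were applied right after sowing (preemergence) or after the first true leaf expanded (postemergence). Controls received the same amount of water/DMF/Tween 20. Above-ground fresh weight was taken 10 days after treatment, in triplicate, as % damage versus control.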

Medicago sativa [3] = assay: Herbicidal activity against Medicago sativa (alfalfa) assessed as herbicidal damage at 1.5 kg/ha measured after postemergence treatment; conditions: post-emergence; procedure, shortened: as §2
Brassica napus [4] = assay: Herbicidal activity against rape Brassica napus (oilseed rape) assessed as herbicidal damage at 1.5 kg/ha measured after preemergence treatment; conditions: pre-emergence; procedure, shortened: as §2
Tobacco mosaic virus = assay: Antiviral activity against Tobacco mosaic virus (TMV) inoculated in fresh tobacco leaf at 100 mg/L by half-leaf method
Procedure, shortened: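 Half-leaf method on tobacco leaves at the 5-6 growth stage. Leaves were inoculated with TMV by juice-leaf rubbing at 5.88 × 10-2 µg/mL and cut along the main vein. One half was immersed in test solution and the other in double distilled water for 20 min, then cultured at 25 °C for 72 h, in triplicate. Inhibition = 100(CK − A)/CK, from average lesion counts.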

Mycosphaerella arachidis = assay: Antifungal activity against Mycosphaerella arachidis assessed as inhibition of mycelium growth at 50 mg/L at 26 degC measured after 72 hr; procedure, shortened: as §1
Digitaria sanguinalis [5] = assay: Herbicidal activity against hairy crabgrass Digitaria sanguinalis (hairy crabgrass) assessed as herbicidal damage at 1.5 kg/ha measured after preemergence treatment; conditions: pre-emergence; procedure, shortened: as §2
Cucumis sativus = assay: Plant growth regulatory activity in Cucumis sativus (cucumber) seed assessed as number of root at 10 mg/L at 26 degC measured after 5 days
Procedure, shortened: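 Cucumber seeds were incubated at 26 °C in the dark for 72 h, then 10 cotyledons were excised and treated. Incubation continued at 26 °C in the dark for 5 days. Roots were counted, with water-only controls, in triplicate.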

Digitaria sanguinalis [6] = assay: Herbicidal activity against hairy crabgrass Digitaria sanguinalis (hairy crabgrass) assessed as herbicidal damage at 1.5 kg/ha measured after postemergence treatment; conditions: post-emergence; procedure, shortened: as §2
Amaranthus retroflexus [7] = assay: Herbicidal activity against Amaranthus retroflexus assessed as herbicidal damage at 1.5 kg/ha measured after preemergence treatment; conditions: pre-emergence; procedure, shortened: as §2
Medicago sativa [8] = assay: Herbicidal activity against Medicago sativa (alfalfa) assessed as herbicidal damage at 1.5 kg/ha measured after preemergence treatment; conditions: pre-emergence; procedure, shortened: as §2
Cladosporium cucumerinum = assay: Antifungal activity against Cladosporium cucumerinum assessed as inhibition of mycelium growth at 50 mg/L at 26 degC measured after 72 hr; procedure, shortened: as §1
Amaranthus retroflexus [9] = assay: Herbicidal activity against Amaranthus retroflexus assessed as herbicidal damage at 1.5 kg/ha measured after postemergence treatment; conditions: post-emergence; procedure, shortened: as §2

Compound	inhibition at 50 µg/mL (Fusarium graminearum) [%]	inhibition at 50 µg/mL [1] [%]	inhibition at 50 µg/mL (Alternaria solani) [%]	inhibition at 1500 g/ha (Brassica napus [2]) [%]	inhibition at 1500 g/ha (Medicago sativa [3]) [%]	inhibition at 1500 g/ha (Brassica napus [4]) [%]	Activity (Tobacco mosaic virus) [%]	inhibition at 50 µg/mL (Mycosphaerella arachidis) [%]	inhibition at 1500 g/ha (Digitaria sanguinalis [5]) [%]	Activity (Cucumis sativus) [%]	inhibition at 1500 g/ha (Digitaria sanguinalis [6]) [%]	inhibition at 1500 g/ha (Amaranthus retroflexus [7]) [%]	inhibition at 1500 g/ha (Medicago sativa [8]) [%]	inhibition at 50 µg/mL (Cladosporium cucumerinum) [%]	inhibition at 1500 g/ha (Amaranthus retroflexus [9]) [%]
CCOCCOC(=O)/C(C#N)=C(/C)NCC1CCCO1 (stereo not given)	10	9.1	0	57.9	28.7	8.5	7.5	44.6	5.7	-6.6	7.1	0	11.3	13.2	36.4
CCOCCOC(=O)/C(C#N)=C(/C)NCc1ccoc1	33.3	13.6	0	49.8	20.4	0		44.6	22.8	-18.6	0	21.1	6.8	36.8	37.1
CCC/C(NCc1ccco1)=C(\C#N)C(=O)OCCOCC	30	9.1	10.7	22.9	12.6	30.7		3.6	22.8	14.4	1	0	0	13.2	31.6
CCOCCOC(=O)/C(C#N)=C(/NCc1ccoc1)SC	36.7	9.1	3.6	30.8	31.1	0	8	12.5	0	14.4	5.1	8.4	16.5	13.2	28.8
CCOCCOC(=O)/C(C#N)=C(/CC)NCC1CCCO1 (stereo not given)	20	22.7	10.7	63.7	22.2	7.4	13.2	37.5	0	2.4	0	8.4	3	15.8	46.1
CCOCCOC(=O)/C(C#N)=C(/CC)NCc1ccoc1	33.3	4.5	10.7	33.8	0	0		35.7	0	23.4	0	11.6	2.3	26.3	23.3
CCOCCOC(=O)/C(C#N)=C(/C)NCC1CCOC1 (stereo not given)	0	27.3	35.7	52.3	5.4	0		12.5	31.4	-6.6	0	12.6	7.5	18.4	29.5
CCOCCOC(=O)/C(C#N)=C(\NCc1ccoc1)C(C)C	0	22.7	25	51.9	13.2	0		30.4	33.6	11.4	0	22.1	10.5	13.2	27.4
